In ChEMBL document CHEMBL1142792, “Structure-activity relationship studies of salubrinal lead to its active biotinylated derivative” (Bioorg Med Chem Lett, 2005):

Tested on: PC-12; call rule not given here
Test: Cytoprotective activity on rat tunicamycin treated rat pheochromocytoma cell line PC12 from apoptosis induced by Endoplasmic reticulum stress; TX=Toxic
Type: functional, cell-based
In short: (§1)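 PC12 cells exposed to tunicamycin (ER-stress inducer) together with graded compound doses for 37 h; viability read as cellular ATP content. Positive control: zVAD.fmk 100 µM. EC50 taken as concentration giving half-maximal rescue from cell death relative to the Tm-only control.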

Structure (SMILES) | EC50
O=C(/C=C/c1ccccc1)NCCNC(=S)Nc1ccccn1 | Toxic
O=C(/C=C/c1ccccc1)NC(/N=C(\S)Nc1ccccn1)C(F)(F)F (stereo unspecified) | Toxic
O=C(/C=C/c1ccccc1)NNC(=S)Nc1ccccn1 | Toxic

Tested on: PC-12
Test: Cytoprotective activity on rat tunicamycin treated rat pheochromocytoma cell line PC12 from apoptosis induced by Endoplasmic reticulum stress
Type: functional, cell-based
In short: as §1

Structure (SMILES) | EC50
O=C(/C=C/c1cccs1)NC(NC(=S)Nc1ccccn1)C(Cl)(Cl)Cl (stereo unspecified) | 41 µM
O=C(/C=C/c1ccccc1Cl)NC(NC(=S)Nc1ccccn1)C(Cl)(Cl)Cl (stereo unspecified) | 40 µM
O=C(/C=C/C1CCCCC1)NC(NC(=S)Nc1ccccn1)C(Cl)(Cl)Cl (stereo unspecified) | 29 µM
O=C(/C=C/c1ccccc1)NC(NC(=S)Nc1ccccn1)C(Br)(Br)Br (stereo unspecified) | 51 µM
O=C(/C=C/c1ccccc1)NC(NC(=S)Nc1cccc2cccnc12)C(Cl)(Cl)Cl (stereo unspecified) [SALUBRINAL] | 15 µM
O=C(/C=C/c1cccnc1)NC(NC(=S)Nc1ccccn1)C(Cl)(Cl)Cl (stereo unspecified) | 30 µM
Nc1ccc(/C=C/C(=O)NC(/N=C(\S)Nc2ccccn2)C(Cl)(Cl)Cl)cc1 (stereo unspecified) | 56 µM
O=C(/C=C/c1ccccc1)NC(NC(=S)Nc1ccccn1)C(Cl)(Cl)Cl (stereo unspecified) | 40 µM
O=C(/C=C/c1ccc(F)cc1F)NC(/N=C(\S)Nc1ccccn1)C(Cl)(Cl)Cl (stereo unspecified) | 72 µM
O=C(/C=C/c1ccccc1C(F)(F)F)NC(/N=C(\S)Nc1ccccn1)C(Cl)(Cl)Cl (stereo unspecified) | 38 µM
CCCC/N=C(\S)NC(NC(=O)/C=C/c1ccccc1)C(Cl)(Cl)Cl (stereo unspecified) | 24 µM
O=C(CCc1ccccc1)NC(NC(=S)Nc1ccccn1)C(Cl)(Cl)Cl (stereo unspecified) | 33 µM
O=C(/C=C/c1ccc(Br)cc1)NC(NC(=S)Nc1ccccn1)C(Cl)(Cl)Cl (stereo unspecified) | 50 µM
O=C(/C=C/c1ccc([N+](=O)[O-])cc1)NC(/N=C(\S)Nc1ccccn1)C(Cl)(Cl)Cl (stereo unspecified) | 28 µM
O=C(/C=C/c1ccccc1)NC(NC(=S)Nc1ccccn1)C(Cl)Cl (stereo unspecified) | 75 µM
O=C(/C=C/c1ccccc1)NC(NC(=S)NC(=O)c1ccccc1)C(Cl)(Cl)Cl (stereo unspecified) | > 100 µM

Tested on: PC-12
Test: Cytoprotective activity on rat tunicamycin treated rat pheochromocytoma cell line PC12 from apoptosis induced by Endoplasmic reticulum stress; NA = Not active upto 100 uM
Type: functional, cell-based
In short: as §1

Structure (SMILES) | EC50
O=C(NC(NC(=S)Nc1ccccn1)C(Cl)(Cl)Cl)c1ccccc1 (stereo unspecified) | Not Active
CC(C)=CC(=O)NC(/N=C(\S)Nc1ccccn1)C(Cl)(Cl)Cl (stereo unspecified) | Not Active
CCOC(=O)C(/N=C(\S)Nc1ccccn1)NC(=O)/C=C/c1ccccc1 (stereo unspecified) | Not Active
O=C(/C=C/c1ccccc1)NC(CO)/N=C(\S)Nc1ccccn1 (stereo unspecified) | Not Active
CCCCOc1ccc(/C=C/C(=O)NC(/N=C(\S)Nc2ccccn2)C(Cl)(Cl)Cl)cc1 (stereo unspecified) | Not Active
O=C(/C=C/c1ccccc1)NC(NC(=S)Nc1cnc2ccccc2c1)C(Cl)(Cl)Cl (stereo unspecified) | Not Active
O=C(/C=C/c1ccccc1)NC1CSC(Nc2ccccn2)=N1 (stereo unspecified) | Not Active
